Test results from PMC12750372 (Acta Pharmaceutica Sinica. B, 2025).

Tests used:
[1] = test system: HEK 293T cells; experiment: Cell uptake by flow cytometry of FITC-labeled peptides; type: cell-based
Procedure, shortened: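 Suspended HEK 293T cells (3 × 10^5, DMEM with 10% FBS) were mixed with FITC-labeled peptides in DMEM (0.1% DMSO) at final 1, 10 and 20 μmol/L for 30 min at room temperature in the dark. They were spun at 500×g, washed in staining buffer, resuspended and run on a flow cytometer. Mean fluorescence from two independent experiments was normalized to a reference stapled peptide at 20 μmol/L.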

[2] = test system: HEK 293T cells; experiment: Cell uptake by confocal microscopy of FITC-labeled peptides; type: cell-based; conditions: FITC-labeled peptides at 10 μmol/L, 4 h
Procedure, shortened: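 HEK 293T cells attached overnight, then received FITC-labeled peptides in DMEM (0.1% DMSO) at final 1, 10 and 20 μmol/L for 4 h at 37 °C, 5% CO2. After three PBS washes, cells were DAPI-stained (10 μg/mL, 10 min), washed, methanol-fixed 5 min and imaged by multiphoton laser scanning microscopy. The αB helix of KID served as control peptide.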

[3] = test system: CREB-mediated gene transcription; experiment: CREB Renilla luciferase; type: cell-based; conditions: read-out: CREB inhibition IC50; inhibition of CREB-mediated gene transcription in HEK 293T cells, CRE-RLuc, 30 min peptide then Fsk 10 μmol/L for 5 h
Procedure, shortened: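 HEK 293T cells were transfected for 3 h with 2 μg pCRE-RLuc (Renilla luciferase driven by three CRE copies) by lipofection, then replated overnight. Peptides at graded concentrations were added for 30 min before forskolin (10 μmol/L), then incubated 5 h at 37 °C. Lysate Renilla luciferase was normalized to well protein (RLU/μg) and expressed as % CREB activity. IC50 came from nonlinear regression.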

[4] = test system: KIX/KID interaction; conditions: up to 50 μmol/L; cited from earlier work
[5] = test system: CREB-mediated transcription; conditions: read-out: IC50 in CREB Renilla luciferase reporter assay; cited from earlier work

| Compound | Fold increase of cell uptake compared to linear L3 and stapled S1 [1] | Cell uptake by confocal imaging [2] | IC50 [3] | Inhibition of the KIX/KID interaction (in words) [4] | IC50 [5] |
| --- | --- | --- | --- | --- | --- |
| CC(=O)N[C@@H](Cc1ccc(O)cc1)CN(CC(=O)N[C@@H](CCCCN)CN(CC(=O)N[C@@H](Cc1ccccc1)CN(CC(=O)N[C@H]1CCCCNc2c(F)c(F)c(c(F)c2F)Sc2c(F)c(F)c(c(F)c2F)Sc2c(F)c(F)c(c(F)c2F)NCCCC[C@@H](CN(CC(=O)N[C@@H](C)CN(CC(N)=O)S(C)(=O)=O)S(C)(=O)=O)NC(=O)CN(S(=O)(=O)CC(C)C)C[C@H](CC(C)C)NC(=O)CN(S(=O)(=O)CCN)C1)S(=O)(=O)CC(C)C)S(=O)(=O)CCN)S(C)(=O)=O [Compound S3] | ~4 fold | significant cell uptake | 66 µM |  |  |
| O=C(Nc1ccc(Cl)cc1)c1cc2ccccc2cc1OP(=O)(O)O [KG-501] |  |  |  | no significant inhibition | 5.4 µM |
